Activity calls are given as the source filed them. The calls are words filed in the database; no cut-off is given here.
How the values were obtained:
[1] = molecular target: T1, Protein cereblon/Tyrosine-protein kinase BTK (Homo sapiens, UniProt Q06187+Q96SW2); experiment: PROTAC activity at BTK/CRBN protein protein interaction in human Ramos cell assessed as degradation of BTK incubated for 17 hrs measured by Western blot analysis; type: cell-based
How it was run: (§1)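 Ramos or JeKo-1 cells (2 × 10^6 per well) were exposed for 17 h to 3000–0.15 nM PROTAC in 3-fold steps. Cells were lysed and analysed by western blot, with BTK normalised to β-actin. DC50 and Dmax come from the dose-response; DC50 is the mean ± SD of two independent experiments.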
Target sequence in this assay (Q06187 whole entry): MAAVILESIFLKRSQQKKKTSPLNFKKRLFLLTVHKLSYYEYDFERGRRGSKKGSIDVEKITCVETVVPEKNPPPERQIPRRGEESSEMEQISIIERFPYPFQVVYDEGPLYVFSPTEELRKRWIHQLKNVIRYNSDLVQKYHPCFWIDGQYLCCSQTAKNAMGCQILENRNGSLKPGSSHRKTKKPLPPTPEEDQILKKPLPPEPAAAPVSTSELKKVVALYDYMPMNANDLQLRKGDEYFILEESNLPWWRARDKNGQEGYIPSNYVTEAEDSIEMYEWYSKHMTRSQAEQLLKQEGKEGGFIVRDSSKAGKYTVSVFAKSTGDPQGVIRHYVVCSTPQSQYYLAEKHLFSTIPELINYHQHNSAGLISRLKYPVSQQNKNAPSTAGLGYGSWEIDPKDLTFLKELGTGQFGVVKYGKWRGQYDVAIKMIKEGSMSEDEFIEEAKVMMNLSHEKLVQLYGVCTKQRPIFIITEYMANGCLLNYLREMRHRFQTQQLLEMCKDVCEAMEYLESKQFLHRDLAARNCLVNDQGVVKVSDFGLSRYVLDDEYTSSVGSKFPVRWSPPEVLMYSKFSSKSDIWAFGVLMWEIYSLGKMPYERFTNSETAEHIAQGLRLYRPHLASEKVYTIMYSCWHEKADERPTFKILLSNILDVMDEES
Target sequence in this assay (Q96SW2 whole entry): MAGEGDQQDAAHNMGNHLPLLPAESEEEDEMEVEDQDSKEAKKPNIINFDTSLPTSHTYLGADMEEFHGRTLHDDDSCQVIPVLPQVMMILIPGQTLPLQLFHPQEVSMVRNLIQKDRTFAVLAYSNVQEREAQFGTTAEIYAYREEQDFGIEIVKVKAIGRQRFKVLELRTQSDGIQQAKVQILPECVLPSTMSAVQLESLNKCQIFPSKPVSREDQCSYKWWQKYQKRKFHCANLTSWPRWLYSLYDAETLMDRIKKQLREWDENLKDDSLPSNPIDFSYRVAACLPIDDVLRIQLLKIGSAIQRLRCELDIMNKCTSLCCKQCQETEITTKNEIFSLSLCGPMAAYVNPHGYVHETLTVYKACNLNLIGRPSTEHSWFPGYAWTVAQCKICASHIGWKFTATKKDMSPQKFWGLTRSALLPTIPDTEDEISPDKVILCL

[2] = molecular target: Tyrosine-protein kinase FRK (Homo sapiens) (UniProt P42685); experiment: Degradation of FRK in human TMD8 cells by measuring protein level at 111 nM for 6 hrs using label free proteomic analysis; type: cell-based
How it was run: (§2)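 TMD8 cells (2 × 10^6) given 111 nM or DMSO for 6 h in duplicate. Lysed in 5% SDS/50 mM TEAB pH 8.5. 200 μg protein reduced (10 mM DTT, 55 °C, 30 min), alkylated (50 mM iodoacetamide), S-Trap processed, then LC-MS/MS. Label-free matched-peptide quantitation against DMSO, human UniProt; Benjamini–Hochberg-corrected p-values.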

[3] = molecular target: T2, Tyrosine-protein kinase BTK (Homo sapiens, UniProt Q06187); experiment: Degradation of BTK in human TMD8 cells by measuring protein level at 111 nM for 6 hrs using label free proteomic analysis; type: cell-based; how it was run: as §2
[4] = molecular target: Non-receptor tyrosine-protein kinase TYK2 (Homo sapiens) (UniProt P29597); experiment: Degradation of TYK2 in human TMD8 cells by measuring protein level at 111 nM for 6 hrs using label free proteomic analysis; type: cell-based; how it was run: as §2
[5] = molecular target: Tyrosine-protein kinase Fes/Fps (Homo sapiens) (UniProt P07332); experiment: Degradation of Fes/Fps in human TMD8 cells by measuring protein level at 111 nM for 6 hrs using label free proteomic analysis; type: cell-based; how it was run: as §2
[6] = molecular target: T3, Tyrosine-protein kinase BAZ1B (Homo sapiens) (UniProt Q9UIG0); experiment: Degradation of BAZ1B in human TMD8 cells by measuring protein level at 111 nM for 6 hrs using label free proteomic analysis; type: cell-based; how it was run: as §2
T3 sequence (whole entry): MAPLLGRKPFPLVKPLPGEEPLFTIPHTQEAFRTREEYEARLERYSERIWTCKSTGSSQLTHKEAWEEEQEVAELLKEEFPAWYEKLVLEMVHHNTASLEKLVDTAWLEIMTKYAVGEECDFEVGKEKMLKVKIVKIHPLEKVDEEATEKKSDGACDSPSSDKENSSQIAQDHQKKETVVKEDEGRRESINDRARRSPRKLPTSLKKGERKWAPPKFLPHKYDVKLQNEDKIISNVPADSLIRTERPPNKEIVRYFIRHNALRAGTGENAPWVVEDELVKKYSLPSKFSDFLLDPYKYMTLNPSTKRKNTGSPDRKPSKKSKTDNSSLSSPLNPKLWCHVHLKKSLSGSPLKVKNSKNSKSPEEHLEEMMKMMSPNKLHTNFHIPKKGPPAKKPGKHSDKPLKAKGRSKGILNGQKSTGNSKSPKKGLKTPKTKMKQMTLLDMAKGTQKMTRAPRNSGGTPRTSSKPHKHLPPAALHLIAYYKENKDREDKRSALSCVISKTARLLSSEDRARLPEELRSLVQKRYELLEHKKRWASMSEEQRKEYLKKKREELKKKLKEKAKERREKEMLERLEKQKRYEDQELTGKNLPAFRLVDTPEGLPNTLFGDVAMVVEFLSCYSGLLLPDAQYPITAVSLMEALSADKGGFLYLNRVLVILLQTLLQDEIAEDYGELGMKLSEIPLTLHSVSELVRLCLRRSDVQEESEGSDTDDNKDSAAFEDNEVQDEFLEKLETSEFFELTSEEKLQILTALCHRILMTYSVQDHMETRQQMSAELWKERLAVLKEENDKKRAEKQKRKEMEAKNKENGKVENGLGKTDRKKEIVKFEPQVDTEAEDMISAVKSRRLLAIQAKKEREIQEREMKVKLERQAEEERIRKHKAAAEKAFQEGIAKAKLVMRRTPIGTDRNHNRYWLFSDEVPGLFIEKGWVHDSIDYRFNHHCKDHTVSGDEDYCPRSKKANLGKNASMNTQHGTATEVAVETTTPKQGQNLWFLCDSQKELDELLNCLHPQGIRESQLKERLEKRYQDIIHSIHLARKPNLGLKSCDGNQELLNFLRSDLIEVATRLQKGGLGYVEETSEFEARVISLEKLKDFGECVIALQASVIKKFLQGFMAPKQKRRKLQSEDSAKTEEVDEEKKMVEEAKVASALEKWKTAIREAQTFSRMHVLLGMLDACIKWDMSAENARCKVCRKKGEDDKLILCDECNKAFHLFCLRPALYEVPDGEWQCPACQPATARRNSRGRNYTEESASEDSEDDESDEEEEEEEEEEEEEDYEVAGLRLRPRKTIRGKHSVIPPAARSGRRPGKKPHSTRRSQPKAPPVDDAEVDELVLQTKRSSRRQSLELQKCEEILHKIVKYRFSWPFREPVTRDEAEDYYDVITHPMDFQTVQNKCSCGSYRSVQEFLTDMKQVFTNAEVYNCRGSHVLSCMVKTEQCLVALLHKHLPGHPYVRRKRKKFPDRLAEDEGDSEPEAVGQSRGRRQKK

[7] = molecular target: T1, Protein cereblon/Tyrosine-protein kinase BTK; experiment: PROTAC activity at BTK/CRBN protein protein interaction in human Ramos cell assessed as degradation of BTK incubated for 17 hrs measured by Western blot analysis relative to control; type: cell-based; how it was run: as §1
Target sequence in this assay (Q06187 2-659 limits assumed): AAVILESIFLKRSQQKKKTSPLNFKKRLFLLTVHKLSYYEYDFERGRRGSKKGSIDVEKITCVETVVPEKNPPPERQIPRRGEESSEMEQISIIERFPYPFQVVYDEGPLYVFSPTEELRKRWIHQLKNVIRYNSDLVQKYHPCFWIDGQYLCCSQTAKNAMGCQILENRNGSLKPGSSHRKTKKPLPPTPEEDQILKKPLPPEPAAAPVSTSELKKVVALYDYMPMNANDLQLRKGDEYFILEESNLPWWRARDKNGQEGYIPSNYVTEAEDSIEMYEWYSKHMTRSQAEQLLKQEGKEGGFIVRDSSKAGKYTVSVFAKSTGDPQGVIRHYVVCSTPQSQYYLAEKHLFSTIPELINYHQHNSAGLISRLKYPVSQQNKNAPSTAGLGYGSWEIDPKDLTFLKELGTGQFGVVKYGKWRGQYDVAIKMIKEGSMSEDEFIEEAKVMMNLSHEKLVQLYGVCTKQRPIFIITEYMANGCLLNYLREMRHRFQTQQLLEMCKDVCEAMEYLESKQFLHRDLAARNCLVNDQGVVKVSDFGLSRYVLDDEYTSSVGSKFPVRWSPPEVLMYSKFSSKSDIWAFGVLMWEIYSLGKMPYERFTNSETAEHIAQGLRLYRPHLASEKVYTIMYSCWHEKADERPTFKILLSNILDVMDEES
Target sequence in this assay (Q96SW2 whole entry partner): as the sequence (Q96SW2 whole entry) above

[8] = molecular target: T1, Protein cereblon/Tyrosine-protein kinase BTK; experiment: PROTAC activity at BTK/CRBN protein protein interaction in human Ramos cell assessed as degradation of BTK incubated at 111 nM for 17 hrs in presence of -iberdomide at 20 uM measured by Western blot analysis
Target sequence in this assay (Q06187 2-659 limits assumed): as the sequence (Q06187 2-659 limits assumed) above
Target sequence in this assay (Q96SW2 whole entry partner): as the sequence (Q96SW2 whole entry) above

[9] = tested on: TMD8; experiment: Induction of apoptosis in human TMD8 cells assessed as increase in cleaved caspase 3 level measured after 48 hrs by Western blot analysis; type: functional, cell-based; settings: dose 0.15-3000 nM
How it was run: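 TMD8 or Mino cells (2 × 10^6 per well) exposed 48 h to 3000–0.15 nM (3-fold dilution) or 1% DMSO. Lysates BCA-normalised, 8–30 μg per lane on 4–20% Tris-glycine gels, transferred to nitrocellulose, probed with antibodies, HRP chemiluminescence detection and densitometry. Representative of two independent experiments.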

[10] = molecular target: T2, Tyrosine-protein kinase BTK; experiment: Binding affinity to full length BTK (unknown origin) assessed as dissociation constant measured at 37 degree C by TR-FRET assay
[11] = tested on: MINO; experiment: Induction of apoptosis in human MINO cells at 333 nM for 48 hrs by Annexin-V/propidium iodide staining based flow cytometric analysis; type: functional, cell-based
How it was run: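 Cells plated at 2 × 10^6 per well and treated 48 h at 3,000–0.15 nM (3-fold dilutions) or 1% DMSO. Harvested, washed in cold PBS, stained with Annexin V Alexa Fluor 488/propidium iodide, analysed by flow cytometry for % live, apoptotic and necrotic cells. Mean of two independent experiments.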

[12] = molecular target: Protein cereblon (Homo sapiens, UniProt Q96SW2); experiment: Inhibition of CRBN in HEK293 cells using NanoGlo substrate incubated for 2 hrs by NanoBRET assay; type: cell-based
Chain of Protein cereblon (Q96SW2 whole entry): as above

T2 sequence (Q06187 whole entry): as the sequence (Q06187 whole entry) above
Chain of Tyrosine-protein kinase Fes/Fps (Homo sapiens) (P07332 whole entry): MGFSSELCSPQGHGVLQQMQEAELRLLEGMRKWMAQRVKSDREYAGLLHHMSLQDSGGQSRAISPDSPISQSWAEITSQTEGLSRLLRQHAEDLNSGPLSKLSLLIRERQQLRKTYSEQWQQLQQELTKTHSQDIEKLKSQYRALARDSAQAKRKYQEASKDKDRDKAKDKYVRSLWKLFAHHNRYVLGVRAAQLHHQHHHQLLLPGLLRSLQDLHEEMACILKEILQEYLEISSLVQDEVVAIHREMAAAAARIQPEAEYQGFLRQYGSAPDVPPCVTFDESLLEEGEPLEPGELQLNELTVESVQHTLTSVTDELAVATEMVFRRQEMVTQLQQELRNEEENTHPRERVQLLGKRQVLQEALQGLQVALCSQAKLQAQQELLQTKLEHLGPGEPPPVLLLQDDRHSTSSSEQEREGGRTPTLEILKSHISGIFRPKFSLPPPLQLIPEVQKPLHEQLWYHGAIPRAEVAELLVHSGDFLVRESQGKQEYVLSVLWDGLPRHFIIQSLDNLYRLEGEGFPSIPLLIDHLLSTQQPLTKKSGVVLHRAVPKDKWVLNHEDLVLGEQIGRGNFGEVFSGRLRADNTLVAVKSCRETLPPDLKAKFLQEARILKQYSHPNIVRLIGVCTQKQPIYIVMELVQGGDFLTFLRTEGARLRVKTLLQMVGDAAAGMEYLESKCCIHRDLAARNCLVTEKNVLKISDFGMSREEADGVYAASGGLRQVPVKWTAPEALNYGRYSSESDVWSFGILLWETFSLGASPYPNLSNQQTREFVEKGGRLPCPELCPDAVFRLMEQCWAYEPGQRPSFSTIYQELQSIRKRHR
Chain of Tyrosine-protein kinase FRK (Homo sapiens) (P42685 whole entry): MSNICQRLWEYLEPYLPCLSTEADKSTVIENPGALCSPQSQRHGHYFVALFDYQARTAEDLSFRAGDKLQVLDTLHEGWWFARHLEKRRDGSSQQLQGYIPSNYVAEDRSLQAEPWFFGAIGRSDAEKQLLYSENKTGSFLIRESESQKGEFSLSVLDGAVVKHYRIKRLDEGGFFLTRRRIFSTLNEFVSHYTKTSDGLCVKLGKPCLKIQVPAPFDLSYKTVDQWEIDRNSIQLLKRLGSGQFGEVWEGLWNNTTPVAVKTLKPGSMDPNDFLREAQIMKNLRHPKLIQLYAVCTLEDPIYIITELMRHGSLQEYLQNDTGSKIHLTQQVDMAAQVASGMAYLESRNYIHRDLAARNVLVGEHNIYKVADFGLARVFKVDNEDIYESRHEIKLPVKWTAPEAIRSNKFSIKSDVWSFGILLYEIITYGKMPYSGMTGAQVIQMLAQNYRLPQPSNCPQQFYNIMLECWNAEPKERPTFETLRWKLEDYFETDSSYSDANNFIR
Chain of Non-receptor tyrosine-protein kinase TYK2 (Homo sapiens) (P29597 whole entry): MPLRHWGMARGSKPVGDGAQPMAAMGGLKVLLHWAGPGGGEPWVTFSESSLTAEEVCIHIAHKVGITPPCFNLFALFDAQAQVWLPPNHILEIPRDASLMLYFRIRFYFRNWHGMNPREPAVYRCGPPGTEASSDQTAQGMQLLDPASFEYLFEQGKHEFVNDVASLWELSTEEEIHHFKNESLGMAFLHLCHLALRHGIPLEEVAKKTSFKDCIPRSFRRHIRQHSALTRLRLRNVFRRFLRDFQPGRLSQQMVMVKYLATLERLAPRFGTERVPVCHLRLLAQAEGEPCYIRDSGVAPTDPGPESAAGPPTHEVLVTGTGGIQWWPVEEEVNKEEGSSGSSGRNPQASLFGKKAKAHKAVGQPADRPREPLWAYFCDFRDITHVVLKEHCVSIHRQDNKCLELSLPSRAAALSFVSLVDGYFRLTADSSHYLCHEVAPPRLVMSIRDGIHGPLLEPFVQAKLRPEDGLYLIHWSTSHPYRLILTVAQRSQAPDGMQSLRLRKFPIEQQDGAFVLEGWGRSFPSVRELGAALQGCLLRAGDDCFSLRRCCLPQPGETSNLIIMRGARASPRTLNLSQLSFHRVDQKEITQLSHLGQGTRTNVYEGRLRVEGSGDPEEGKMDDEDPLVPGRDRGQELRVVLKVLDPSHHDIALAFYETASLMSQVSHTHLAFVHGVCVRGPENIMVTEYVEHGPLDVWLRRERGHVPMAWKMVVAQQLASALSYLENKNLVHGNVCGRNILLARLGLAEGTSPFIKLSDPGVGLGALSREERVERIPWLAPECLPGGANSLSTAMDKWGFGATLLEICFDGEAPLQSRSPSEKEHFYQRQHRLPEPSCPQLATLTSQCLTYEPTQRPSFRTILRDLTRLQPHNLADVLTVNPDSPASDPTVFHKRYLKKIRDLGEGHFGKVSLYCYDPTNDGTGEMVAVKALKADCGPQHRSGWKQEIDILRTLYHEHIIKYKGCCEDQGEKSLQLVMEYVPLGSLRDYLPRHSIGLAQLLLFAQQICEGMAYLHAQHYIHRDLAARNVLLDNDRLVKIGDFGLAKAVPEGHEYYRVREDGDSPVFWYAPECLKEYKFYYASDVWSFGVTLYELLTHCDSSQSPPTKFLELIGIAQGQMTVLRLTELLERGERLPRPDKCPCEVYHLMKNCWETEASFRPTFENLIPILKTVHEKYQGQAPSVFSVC

DC50 [1] | Activity [2] | Activity [3] | Activity [4] | Activity [5] | Activity [6] | Emax [7] | Activity [8] | Kd [10] | IC50 [12] | Compound | Activity [9] | Activity [11]
1.7 nM | inactive | Active | inactive | inactive | inactive | 96.2% | – | – | – | C[C@H]1CN(C(=O)COc2cccc3c2C(=O)N(C2CCC(=O)NC2=O)C3=O)CCN1c1ccc(Nc2cc(-c3ccnc(N4CCn5c(cc6c5CC(C)(C)C6)C4=O)c3CO)cn(C)c2=O)nc1 (some centres undefined) | – | –
0.5 nM | inactive | Active | inactive | inactive | inactive | 97.1% | inactive | 2.28 nM | 107 nM | C[C@H]1CN(C(=O)CNc2cccc3c2C(=O)N(C2CCC(=O)NC2=O)C3=O)CCN1c1ccc(Nc2cc(-c3ccnc(N4CCn5c(cc6c5CC(C)(C)C6)C4=O)c3CO)cn(C)c2=O)nc1 (some centres undefined) | Active | Active

Source: ChEMBL document CHEMBL5338787, “Discovery of Novel Bruton's Tyrosine Kinase PROTACs with Enhanced Selectivity and Cellular Efficacy” (J Med Chem, 2023)
